Where a SMILES comes first, the peptide text is derived from it.
These molecules were tested against T1, High affinity immunoglobulin epsilon receptor subunit alpha (Homo sapiens, UniProt P12319) (assay: Binding affinity towards Fc-epsilon RI-alpha human mast cell receptor was determined).
T1 sequence (P12319 whole entry): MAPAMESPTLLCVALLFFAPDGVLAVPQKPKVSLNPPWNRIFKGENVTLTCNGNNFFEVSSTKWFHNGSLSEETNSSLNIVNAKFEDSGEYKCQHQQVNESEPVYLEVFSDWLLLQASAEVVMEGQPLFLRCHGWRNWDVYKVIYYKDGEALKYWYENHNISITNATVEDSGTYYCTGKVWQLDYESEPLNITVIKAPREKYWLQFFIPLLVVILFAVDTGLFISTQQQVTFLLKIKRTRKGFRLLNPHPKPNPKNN
In short: (§1)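 Competitive fluorescence polarization: FcεRIα subunit of human IgE receptor expressed in insect cells (7 nM) with fluorescein-labelled MCD peptide tracer (4 nM) in PBS pH 7.4, unlabelled peptide 7–500 μM, 25 °C 5 min. Ex 485/em 535 nm, mP; tracer-alone background subtracted; mean of many consecutive readings; IC50 by nonlinear regression.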

Structure (SMILES)	IC50
CC[C@H](C)[C@H](N)C(=O)N[C@@H](C)C(=O)N[C@@H](CS)C(=O)N[C@@H](CC(N)=O)C(=O)N[C@@H](CS)C(=O)N[C@@H](CCCCN)C(=O)N[C@@H](CCCN=C(N)N)C(=O)N[C@@H](Cc1c[nH]cn1)C(=O)N[C@H](C(=O)N[C@H](C(=O)N[C@@H](CCCCN)C(=O)N1CCC[C@H]1C(=O)N[C@@H](Cc1c[nH]cn1)C(=O)N[C@H](C(=O)N[C@@H](CS)C(=O)N[C@@H](CCCN=C(N)N)C(=O)N[C@@H](CCCCN)C(=O)N[C@H](C(=O)N[C@@H](CS)C(=O)NCC(=O)N[C@@H](CCCCN)C(=O)N[C@@H](CC(N)=O)C(N)=O)[C@@H](C)CC)[C@@H](C)CC)[C@@H](C)CC)C(C)C (H-IACNCKRHVIKPHICRKICGKN-NH2)	82 µM
CC[C@H](C)[C@H](N)C(=O)N[C@@H](CCCCN)C(=O)N[C@@H](CS)C(=O)N[C@@H](CC(N)=O)C(=O)N[C@@H](CS)C(=O)N[C@@H](C)C(=O)N[C@@H](CCCNC(=N)N)C(=O)N[C@@H](Cc1cnc[nH]1)C(=O)N[C@H](C(=O)N[C@H](C(=O)N[C@@H](CCCCN)C(=O)N1CCC[C@H]1C(=O)N[C@@H](Cc1cnc[nH]1)C(=O)N[C@H](C(=O)N[C@@H](CS)C(=O)N[C@@H](CCCNC(=N)N)C(=O)N[C@@H](CCCCN)C(=O)N[C@H](C(=O)N[C@@H](CS)C(=O)NCC(=O)N[C@@H](CCCCN)C(=O)N[C@@H](CC(N)=O)C(N)=O)[C@@H](C)CC)[C@@H](C)CC)[C@@H](C)CC)C(C)C (H-IKCNCARHVIKPHICRKICGKN-NH2)	71 µM
CC[C@H](C)[C@H](N)C(=O)N[C@@H](CCCCN)C(=O)N[C@@H](CS)C(=O)N[C@@H](CC(N)=O)C(=O)N[C@@H](CS)C(=O)N[C@@H](CCCCN)C(=O)N[C@@H](CCCNC(=N)N)C(=O)N[C@@H](Cc1cnc[nH]1)C(=O)N[C@H](C(=O)N[C@H](C(=O)N[C@@H](C)C(=O)N1CCC[C@H]1C(=O)N[C@@H](Cc1cnc[nH]1)C(=O)N[C@H](C(=O)N[C@@H](CS)C(=O)N[C@@H](CCCNC(=N)N)C(=O)N[C@@H](CCCCN)C(=O)N[C@H](C(=O)N[C@@H](CS)C(=O)NCC(=O)N[C@@H](CCCCN)C(=O)N[C@@H](CC(N)=O)C(N)=O)[C@@H](C)CC)[C@@H](C)CC)[C@@H](C)CC)C(C)C (H-IKCNCKRHVIAPHICRKICGKN-NH2)	153 µM
CC[C@H](C)[C@H](N)C(=O)N[C@@H](CCCCN)C(=O)N[C@@H](CS)C(=O)N[C@@H](CC(N)=O)C(=O)N[C@@H](CS)C(=O)N[C@@H](CCCCN)C(=O)N[C@@H](CCCNC(=N)N)C(=O)N[C@@H](Cc1cnc[nH]1)C(=O)N[C@H](C(=O)N[C@H](C(=O)N[C@@H](CCCCN)C(=O)N1CCC[C@H]1C(=O)N[C@@H](Cc1cnc[nH]1)C(=O)N[C@H](C(=O)N[C@@H](CS)C(=O)N[C@@H](CCCNC(=N)N)C(=O)N[C@@H](C)C(=O)N[C@H](C(=O)N[C@@H](CS)C(=O)NCC(=O)N[C@@H](CCCCN)C(=O)N[C@@H](CC(N)=O)C(N)=O)[C@@H](C)CC)[C@@H](C)CC)[C@@H](C)CC)C(C)C (H-IKCNCKRHVIKPHICRAICGKN-NH2)	153 µM
CC[C@H](C)[C@H](N)C(=O)N[C@@H](CCCCN)C(=O)N[C@@H](CS)C(=O)N[C@@H](CC(N)=O)C(=O)N[C@@H](CS)C(=O)N[C@@H](CCCCN)C(=O)N[C@@H](CCCN=C(N)N)C(=O)N[C@@H](Cc1c[nH]cn1)C(=O)N[C@H](C(=O)N[C@H](C(=O)N[C@@H](CCCCN)C(=O)N1CCC[C@H]1C(=O)N[C@@H](Cc1c[nH]cn1)C(=O)N[C@H](C(=O)N[C@@H](CS)C(=O)N[C@@H](CCCN=C(N)N)C(=O)N[C@@H](CCCCN)C(=O)N[C@H](C(=O)N[C@@H](CS)C(=O)NCC(=O)N[C@@H](C)C(=O)N[C@@H](CC(N)=O)C(N)=O)[C@@H](C)CC)[C@@H](C)CC)[C@@H](C)CC)C(C)C (H-IKCNCKRHVIKPHICRKICGAN-NH2)	153 µM

The molecules below were run against T1, High affinity immunoglobulin epsilon receptor subunit alpha (assay: Binding affinity towards Fc-epsilon RI-alpha mast cell receptor human mast cell receptor was determined).
In short: as §1

Structure (SMILES)	IC50
CC[C@H](C)[C@H](N)C(=O)N[C@@H](CCCCN)C(=O)N[C@@H](CS)C(=O)N[C@@H](CC(N)=O)C(=O)N[C@@H](CS)C(=O)N[C@@H](CCCCN)C(=O)N[C@@H](CCCN=C(N)N)C(=O)N[C@@H](Cc1c[nH]cn1)C(=O)N[C@H](C(=O)N[C@H](C(=O)N[C@@H](CCCCN)C(=O)N1CCC[C@H]1C(=O)N[C@@H](Cc1c[nH]cn1)C(=O)N[C@H](C(=O)N[C@@H](CS)C(=O)N[C@@H](CCCN=C(N)N)C(=O)N[C@@H](CCCCN)C(=O)N[C@H](C(=O)N[C@@H](CS)C(=O)NCC(=O)N[C@@H](CCCCN)C(=O)N[C@@H](CC(N)=O)C(N)=O)[C@@H](C)CC)[C@@H](C)CC)[C@@H](C)CC)C(C)C (H-IKCNCKRHVIKPHICRKICGKN-NH2)	114 µM

Species: Rattus norvegicus
Assay: Concentration of peptide at 50% maximal histamine release at concentration 10e-5 M
Assay type: functional
In short: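 Rat peritoneal mast cells (Sprague–Dawley) lavaged into carbonate- and divalent-cation-free Tyrode's with 15 mM Hepes pH 7.2, 0.1% BSA, purified on Accudenz gradient; (1–2) × 10^3 cells/well with peptide, 37 °C 20 min. Residual cellular histamine freed by Triton X-100 then TFA, measured fluorometrically with phthalaldehyde/NaOH; n = 6; nonlinear regression.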

Structure (SMILES)	ED50
CC[C@H](C)[C@H](N)C(=O)N[C@@H](CCCCN)C(=O)N[C@@H](CS)C(=O)N[C@@H](CC(N)=O)C(=O)N[C@@H](CS)C(=O)N[C@@H](C)C(=O)N[C@@H](CCCN=C(N)N)C(=O)N[C@@H](Cc1c[nH]cn1)C(=O)N[C@H](C(=O)N[C@H](C(=O)N[C@@H](CCCCN)C(=O)N1CCC[C@H]1C(=O)N[C@@H](Cc1c[nH]cn1)C(=O)N[C@H](C(=O)N[C@@H](CS)C(=O)N[C@@H](CCCN=C(N)N)C(=O)N[C@@H](CCCCN)C(=O)N[C@H](C(=O)N[C@@H](CS)C(=O)NCC(=O)N[C@@H](CCCCN)C(=O)N[C@@H](CC(N)=O)C(N)=O)[C@@H](C)CC)[C@@H](C)CC)[C@@H](C)CC)C(C)C (H-IKCNCARHVIKPHICRKICGKN-NH2)	12.54
CC[C@H](C)[C@H](N)C(=O)N[C@@H](CCCCN)C(=O)N[C@@H](CS)C(=O)N[C@@H](CC(N)=O)C(=O)N[C@@H](CS)C(=O)N[C@@H](CCCCN)C(=O)N[C@@H](CCCN=C(N)N)C(=O)N[C@@H](Cc1c[nH]cn1)C(=O)N[C@H](C(=O)N[C@H](C(=O)N[C@@H](C)C(=O)N1CCC[C@H]1C(=O)N[C@@H](Cc1c[nH]cn1)C(=O)N[C@H](C(=O)N[C@@H](CS)C(=O)N[C@@H](CCCN=C(N)N)C(=O)N[C@@H](CCCCN)C(=O)N[C@H](C(=O)N[C@@H](CS)C(=O)NCC(=O)N[C@@H](CCCCN)C(=O)N[C@@H](CC(N)=O)C(N)=O)[C@@H](C)CC)[C@@H](C)CC)[C@@H](C)CC)C(C)C (H-IKCNCKRHVIAPHICRKICGKN-NH2)	1.07
CC[C@H](C)[C@H](N)C(=O)N[C@@H](CCCCN)C(=O)N[C@@H](CS)C(=O)N[C@@H](CC(N)=O)C(=O)N[C@@H](CS)C(=O)N[C@@H](CCCCN)C(=O)N[C@@H](CCCN=C(N)N)C(=O)N[C@@H](Cc1c[nH]cn1)C(=O)N[C@H](C(=O)N[C@H](C(=O)N[C@@H](CCCCN)C(=O)N1CCC[C@H]1C(=O)N[C@@H](Cc1c[nH]cn1)C(=O)N[C@H](C(=O)N[C@@H](CS)C(=O)N[C@@H](CCCN=C(N)N)C(=O)N[C@@H](C)C(=O)N[C@H](C(=O)N[C@@H](CS)C(=O)NCC(=O)N[C@@H](CCCCN)C(=O)N[C@@H](CC(N)=O)C(N)=O)[C@@H](C)CC)[C@@H](C)CC)[C@@H](C)CC)C(C)C (H-IKCNCKRHVIKPHICRAICGKN-NH2)	0.77
